Measured values of several laboratories.
Each line is one published result; the experiments were not run side by side.
Cell line: HeLa
Read-out: cell growth or viability

For `CC[C@@]1(OC(=O)[C@H](C)N)C(=O)OCc2c1cc1n(c2=O)Cc2cc3cc4c(cc3nc2-1)OCO4`, the IC50 was 103 nM (MTT).
For `CC(C)[C@]12O[C@H]1[C@@H]1O[C@]13[C@]1(O[C@H]1C[C@H]1C4=C(CC[C@@]13C)C(=O)OC4)[C@@H]2O`, the IC50 was 41 nM (thymidine uptake; 3 h).
`COc1c2c(cc3c1OCO3)[C@]13C=C[C@H](OC)C[C@@H]1[N@](C2)C[C@H]3OC(=O)c1ccco1` has an IC50 of greater than 10000 nM (WST-1; 48 h).
`CC[C@@]1(OC(=O)[C@@H](N)C(C)C)C(=O)OCc2c1cc1n(c2=O)Cc2cc3cc4c(cc3nc2-1)OCO4` gave an IC50 of 114 nM (MTT).
`N#Cc1ccc(NC(=S)NN=Cc2ccc(F)cc2)cc1` gave an IC50 of 68 µg/mL (72 h).
`CC[C@@]1(OC(=O)[C@@H]2CCCN2)C(=O)OCc2c1cc1n(c2=O)Cc2cc3cc4c(cc3nc2-1)OCO4` gave an IC50 of 200 nM (MTT).
For `C[C@]12CCC(=O)C[C@@H]1CC[C@@H]1[C@@H]2CC[C@@]2(C)[C@H]1CC[C@]2(C)O`, the IC50 was 27600 nM (MTT; 24 h).
`N#Cc1ccc(NC(=S)NN=Cc2ccc([N+](=O)[O-])cc2)cc1` has an IC50 of 142 µg/mL (72 h).
For `COc1c2c(cc3c1OCO3)[C@]13C=C[C@H](OC)C[C@@H]1[N@](C2)C[C@H]3OC(=O)c1ccc2ccccc2c1`, the IC50 was greater than 10000 nM (WST-1; 48 h).
`N.N.[Cl][Pt][Cl]` has an IC50 of 2330 nM (MTT; 24 h).
`CC[C@@]1(OC(=O)[C@@H](N)CCSC)C(=O)OCc2c1cc1n(c2=O)Cc2cc3cc4c(cc3nc2-1)OCO4` gave an IC50 of 95 nM (MTT).
For `COc1cc(C(=O)c2cc3c(-c4ccccc4)c(O)ccc3o2)cc(OC)c1OC`, the IC50 was 31000 nM.
`O=C(Cc1ccc2ccccc2c1)N[C@@H](Cc1ccccc1)C(=O)N[C@@H](Cc1ccccc1)C(=O)N[C@@H](Cc1ccc(OP(=O)(O)O)cc1)C(=O)O` has an IC50 of greater than 500000 nM (MTT; 48 h).
With `Nc1cc(I)c(I)cc1N` the IC50 was 15000 nM (72 h).
The IC50 of `N.N.[Cl][Pt][Cl]` is reported as 17000 nM (MTT; 48 h).
The IC50 of `CSc1ccc(NC(=S)NN)cc1` is reported as 18 µg/mL (72 h).
`CC[C@H](C)[C@H](N)C(=O)O[C@]1(CC)C(=O)OCc2c1cc1n(c2=O)Cc2cc3cc4c(cc3nc2-1)OCO4` has an IC50 of 124 nM (MTT).
The IC50 of `N#Cc1ccc(NC(=S)NN)cc1` is reported as 11 µg/mL (72 h).
`CC[C@@]1(OC(=O)CN)C(=O)OCc2c1cc1n(c2=O)Cc2cc3cc4c(cc3nc2-1)OCO4` has an IC50 of 42 nM (MTT).
